Laboratory results taken from ChEMBL document CHEMBL2424553, “Synthesis, molecular docking and kinetic properties of β-hydroxy-β-phenylpropionyl-hydroxamic acids as Helicobacter pylori urease inhibitors” (Eur J Med Chem, 2013).
pIC50, pKi: −log10 of the molar value.

Assays:
[1] = biological target: T1, Urease subunit alpha/Urease subunit beta (Helicobacter pylori (strain ATCC 700392 / 26695) (Campylobacterpylori), UniProt P69996); experiment: Inhibition of urease extracted from Helicobacter pylori ATCC 43504 assessed as ammonia production preincubated for 1.5 hrs by indophenol-based method
In short: (§1)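 H. pylori ATCC 43504 grown 24 h at 37 °C in Brucella broth with 10% heat-inactivated horse serum under microaerobic gas (5% O2, 10% CO2, 85% N2). Cells pelleted (5000 g, 4 °C) and washed twice in PBS pH 7.4 to prepare urease. Enzyme pre-incubated with test compound 1.5 h at room temperature. Ammonia measured by the indophenol method. Run in triplicate.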

[2] = biological target: T1, Urease subunit alpha/Urease subunit beta; experiment: Inhibition of urease in Helicobacter pylori ATCC 43504 intact cell assessed as ammonia production preincubated for 1.5 hrs by indophenol-based method
In short: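 H. pylori grown 24 h at 37 °C in Brucella broth with 10% heat-inactivated horse serum, microaerobic (5% O₂, 10% CO₂, 85% N₂); cells pelleted (5000 g, 4 °C), PBS-washed (pH 7.4), suspended at 4.0 × 10⁷ CFU/mL. Suspension with test compound preincubated 1.5 h at room temperature; ammonia measured by Weatherburn indophenol method.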

[3] = biological target: T2, Urease subunit alpha/Urease subunit beta (Helicobacter pylori (strain ATCC 700392 / 26695) (Campylobacterpylori)) (UniProt P69996+P14916); experiment: Ratio of IC50 for urease in Helicobacter pylori ATCC 43504 intact cell to IC50 for urease extracted from Helicobacter pylori ATCC 43504
[4] = biological target: T1, Urease subunit alpha/Urease subunit beta; experiment: Mixed-type competitive inhibition of Helicobacter pylori ATCC 43504 urease using urea as substrate by Lineweaver-burk plot analysis
[5] = biological target: T1, Urease subunit alpha/Urease subunit beta; experiment: Inhibition of Helicobacter pylori urease; in short: as §1
[6] = biological target: T2, Urease subunit alpha/Urease subunit beta (Helicobacter pylori (strain ATCC 700392 / 26695) (Campylobacterpylori)); experiment: Potency index, ratio of AHA IC50 to compound IC50 for Helicobacter pylori ATCC 43504 urease

T2 sequence (P14916 whole entry, looked up): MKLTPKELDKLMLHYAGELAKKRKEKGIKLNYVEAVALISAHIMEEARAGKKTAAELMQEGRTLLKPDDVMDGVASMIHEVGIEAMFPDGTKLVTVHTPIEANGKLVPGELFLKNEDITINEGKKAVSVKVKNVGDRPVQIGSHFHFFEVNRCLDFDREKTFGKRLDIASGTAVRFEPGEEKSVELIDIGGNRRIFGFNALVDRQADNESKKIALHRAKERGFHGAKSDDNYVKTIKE
T2 sequence (P69996 whole entry, looked up): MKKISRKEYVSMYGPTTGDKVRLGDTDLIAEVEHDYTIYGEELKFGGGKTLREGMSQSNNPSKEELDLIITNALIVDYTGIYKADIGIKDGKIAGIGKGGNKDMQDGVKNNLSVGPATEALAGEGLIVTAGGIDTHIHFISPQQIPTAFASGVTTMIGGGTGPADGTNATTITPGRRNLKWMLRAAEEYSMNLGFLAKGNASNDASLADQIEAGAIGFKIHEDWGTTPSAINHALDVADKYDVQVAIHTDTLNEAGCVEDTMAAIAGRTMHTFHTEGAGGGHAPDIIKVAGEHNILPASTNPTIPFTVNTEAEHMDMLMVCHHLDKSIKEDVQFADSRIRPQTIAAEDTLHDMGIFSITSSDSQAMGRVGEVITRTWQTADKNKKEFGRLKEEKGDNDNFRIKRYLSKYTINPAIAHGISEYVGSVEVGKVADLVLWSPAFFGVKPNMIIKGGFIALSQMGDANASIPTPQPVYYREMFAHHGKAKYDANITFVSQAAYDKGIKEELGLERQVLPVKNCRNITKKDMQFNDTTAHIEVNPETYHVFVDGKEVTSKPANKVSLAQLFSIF
T1 sequence (P69996 whole entry): as the sequence (P69996 whole entry, looked up) above
T1 sequence (P14916 whole entry, further chain): as the sequence (P14916 whole entry, looked up) above

| Compound | pIC50 [1] | pIC50 [2] | Ratio IC50 [3] | other results |
| --- | --- | --- | --- | --- |
| O=C(CC(O)c1ccc(Cl)cc1)NO (racemic) | 5.47 |  |  |  |
| O=C(CC(O)c1cccc(O)c1)NO (racemic) | 3.88 |  |  |  |
| COc1ccc(F)cc1C(O)CC(=O)NO (racemic) | 4.96 |  |  |  |
| COc1ccccc1C(O)CC(=O)NO (racemic) | 4.41 |  |  |  |
| O=C(CC(O)c1ccc(OCc2ccccc2)cc1)NO (racemic) | 4.21 |  |  |  |
| O=C(CC(O)c1cccc(F)c1)NO (racemic) | 5.40 | 4.88 | 3 |  |
| CN(C)c1ccc(C(=O)NO)cc1 | 4.11 |  |  |  |
| O=C(CC(O)c1cc(Cl)ccc1O)NO (racemic) | 5.89 | 4.95 | 8.8 |  |
| O=C(CC(O)c1ccccc1F)NO (racemic) | 5.25 |  |  |  |
| O=C(CC(O)c1cccc(Cl)c1Cl)NO (racemic) | 6.64 | 6.04 | 4 | pKi [4]: 7.35 |
| O=C(CC(O)c1ccc(C(F)(F)F)cc1)NO (racemic) | 5.10 |  |  |  |
| O=C(CC(O)c1cccc(C(F)(F)F)c1)NO (racemic) | 5.91 | 5.17 | 3 |  |
| CN(C)c1ccc(C(O)CC(=O)NO)cc1 (racemic) | 5.15 |  |  |  |
| O=C(CC(O)c1cc(Cl)cc(Cl)c1O)NO (racemic) | 5.98 | 5.05 | 3 |  |
| O=C(CC(O)c1ccccc1Cl)NO (racemic) | 5.92 | 5.04 | 3 |  |
| O=C(CC(O)c1ccc(F)cc1)NO (racemic) | 5.10 |  |  |  |
| O=C(CC(O)c1ccc(Cl)c(Cl)c1)NO (racemic) | 6.43 | 5.85 | 3 |  |
| O=C(CC(O)c1ccccc1)NO (racemic) | 4.81 |  |  |  |
| CC(=O)NO [ACETOHYDROXAMIC ACID] | 4.56 | 3.96 |  |  |
| COc1cccc(C(O)CC(=O)NO)c1 (racemic) | 4.63 |  |  |  |
| O=c1c(O)c(-c2ccc(O)c(O)c2)oc2cc(O)cc(O)c12 [QUERCETIN] |  |  |  | pIC50 [5]: 4.95 |
| O=C(CC(O)c1cccc(Cl)c1)NO (racemic) | 7.08 | 6.44 |  | Ratio IC50 [6]: 330; pKi [4]: 7.85 |
| COc1ccc(C(O)CC(=O)NO)cc1 (racemic) | 4.12 |  |  |  |
